“Also recorded” adds a separate entry of the source.
Columns and labels:
Format in all cases: in vivo, human
[1] = tested on: participants with mild‐to‐moderate AD
How it was run: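 Adults and children with mild-to-moderate AD (IGA 2–3, 2–20% BSA, EASI 3–21) were randomized equally to eight arms for 6 weeks. QD arms were vehicle, 0·1% (1 mg g–1), 0·3%, 1·0% or 3·0% cream; BID arms were vehicle, 0·3% or 1%. Application was to all affected areas except hair-bearing scalp. Read-outs were POEM at weeks 1, 2 and 6 and weekly PP-NRS averages, analysed by ANCOVA or MMRM.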

[2] = tested on: participants with mild‐to‐moderate AD; assay: Phase IIb study: safety and tolerability
How it was run: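 Safety data came from randomized participants treated for 6 weeks with vehicle or cream (QD 0·1–3·0%, or BID 0·3%/1%). Measures were treatment-emergent adverse events coded by System Organ Class, discontinuations due to TEAEs, vital signs, laboratory tests (haematology, creatine kinase, liver function) and ECGs. All were summarized descriptively.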

[3] = Phase IIb study: plasma concentrations of brepocitinib; conditions: topical cream, all dose groups; lower limit of quantification 0·200 ng mL^–1
How it was run: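 Blood was drawn pre-dose at baseline and at weeks 1, 2, 3, 4 and 6, each at the same interval after application, during 6 weeks of topical cream given QD (0·1–3·0%) or BID (0·3%, 1%). Plasma brepocitinib was quantified against an LLOQ of 0·200 ng mL–1 and summarized as median concentration per dose group.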

With `Cn1cc(Nc2nccc(N3C[C@H]4CC[C@@H](C3)N4C(=O)[C@@H]3CC3(F)F)n2)cn1` [brepocitinib] the “Percentage change from baseline in EASI score compared with respective vehicle” value ([1]; 1% QD, 3% QD and 1% BID groups, week 1 and all subsequent time points) was “significantly greater percentage changes from baseline in EASI score”, the “Onset of clinically relevant reductions in pruritus” value ([1]; 24 h after the first administration) was “as early as day 2” and the “Change from baseline in POEM at week 6 vs. vehicle” value ([1]; all brepocitinib groups) was “significantly different from vehicle”. The “Discontinued from study due to TEAE, participants” value (from here on “Discontinued from study due”) ([2]; 0·1% QD (N = 37)) was 2 (5·4) n (%), the “Nasopharyngitis (TEAE), participants” value ([2]; 0·1% QD (N = 37)) was 2 (5·4) n (%) and the “Severe TEAEs, participants” value ([2]; 0·1% QD (N = 37)) was 0 n (%). The “TEAEs, all causalities, participants” value ([2]; 0·1% QD (N = 37)) was 17 (45·9) n (%), the “Treatment‐emergent SAEs, participants” value ([2]; 0·1% QD (N = 37)) was 0 n (%) and the “Worsening of AD (TEAE), participants” value ([2]; 0·1% QD (N = 37)) was 3 (8·1) n (%). For the same compound, the “Cases of creatine kinase elevation (≥ 2–3× the upper limit of normal)” value ([2]; 0·1% QD and 0·3% QD groups, not deemed treatment‐related) was “one participant each”, the “Discontinued from study due” value ([2]; 0·3% BID (N = 36)) was 1 (2·8) n (%) and the “Nasopharyngitis (TEAE), participants” value ([2]; 0·3% BID (N = 36)) was 2 (5·6) n (%). For the same compound, the “Severe TEAEs, participants” value ([2]; 0·3% BID (N = 36)) was 1 (2·8) n (%), the “TEAEs, all causalities, participants” value ([2]; 0·3% BID (N = 36)) was 9 (25·0) n (%) and the “Treatment‐emergent SAEs, participants” value ([2]; 0·3% BID (N = 36)) was 0 n (%). The “Worsening of AD (TEAE), participants” value ([2]; 0·3% BID (N = 36)) was 0 n (%), the “Discontinued from study due” value ([2]; 0·3% QD (N = 36)) was 1 (2·8) n (%) and the “Nasopharyngitis (TEAE), participants” value ([2]; 0·3% QD (N = 36)) was 2 (5·6) n (%). For the same compound, the “Severe TEAEs, participants” value ([2]; 0·3% QD (N = 36)) was 0 n (%), the “TEAEs, all causalities, participants” value ([2]; 0·3% QD (N = 36)) was 11 (30·6) n (%) and the “Treatment‐emergent SAEs, participants” value ([2]; 0·3% QD (N = 36)) was 0 n (%). For the same compound, the “Worsening of AD (TEAE), participants” value ([2]; 0·3% QD (N = 36)) was 1 (2·8) n (%), the “Discontinued from study due” value ([2]; 1.0% QD (N = 37)) was 2 (5·4) n (%) and the “Nasopharyngitis (TEAE), participants” value ([2]; 1.0% QD (N = 37)) was 3 (8·1) n (%). For the same compound, the “Severe TEAEs, participants” value ([2]; 1.0% QD (N = 37)) was 0 n (%), the “TEAEs, all causalities, participants” value ([2]; 1.0% QD (N = 37)) was 12 (32·4) n (%) and the “Treatment‐emergent SAEs, participants” value ([2]; 1.0% QD (N = 37)) was 0 n (%). For the same compound, the “Worsening of AD (TEAE), participants” value ([2]; 1.0% QD (N = 37)) was 0 n (%), the “Discontinued from study due” value ([2]; 1·0% BID (N = 37)) was 0 n (%) and the “Nasopharyngitis (TEAE), participants” value ([2]; 1·0% BID (N = 37)) was 2 (5·4) n (%). For the same compound, the “Severe TEAEs, participants” value ([2]; 1·0% BID (N = 37)) was 0 n (%), the “TEAEs, all causalities, participants” value ([2]; 1·0% BID (N = 37)) was 14 (37·8) n (%) and the “Treatment‐emergent SAEs, participants” value ([2]; 1·0% BID (N = 37)) was 0 n (%). For the same compound, the “Worsening of AD (TEAE), participants” value ([2]; 1·0% BID (N = 37)) was 2 (5·4) n (%), the “Discontinued from study due” value ([2]; 3·0% QD (N = 36)) was 2 (5·6) n (%) and the “Nasopharyngitis (TEAE), participants” value ([2]; 3·0% QD (N = 36)) was 4 (11·1) n (%). For the same compound, the “Severe TEAEs, participants” value ([2]; 3·0% QD (N = 36)) was 0 n (%), the “TEAEs, all causalities, participants” value ([2]; 3·0% QD (N = 36)) was 10 (27·8) n (%) and the “Treatment‐emergent SAEs, participants” value ([2]; 3·0% QD (N = 36)) was 0 n (%). For the same compound, the “Worsening of AD (TEAE), participants” value ([2]; 3·0% QD (N = 36)) was 1 (2·8) n (%), the “Discontinuations due to TEAEs in SOC skin and subcutaneous tissue disorders” value ([2]; all brepocitinib groups together) was 4 n and the “Trends in haemoglobin, platelet, lymphocyte or neutrophil counts or creatine kinase levels” value ([2]; all groups) was “no clinically significant trends”. For the same compound, the “Serious AEs or deaths” value ([2]; all groups, 6 weeks treatment) was “no serious AEs or deaths; also recorded: no serious TEAEs or deaths” and the Plasma brepocitinib concentrations [3] was “low and highly variable”.

Source: PMC10092158 (The British Journal of Dermatology, 2022)
